According to ChEMBL document CHEMBL1136016, “Synthesis, biological activity, and molecular modeling investigation of new pyrazolo[4,3-e]-1,2,4-triazolo[1,5-c]pyrimidine derivatives as human A(3) adenosine receptor antagonists” (J Med Chem, 2002):
Blank lines part the entries; values can stand above or below the molecule they belong to.

Columns and labels:
Adenosine receptor A1 [1] = target: T1, Adenosine receptor A1 (Homo sapiens, UniProt P30542); experiment: Displacement of [3H]DPCPX from human Adenosine A1 receptor expressed in CHO cells; range 264-463; format: cell-based
T1 sequence (P30542 whole entry): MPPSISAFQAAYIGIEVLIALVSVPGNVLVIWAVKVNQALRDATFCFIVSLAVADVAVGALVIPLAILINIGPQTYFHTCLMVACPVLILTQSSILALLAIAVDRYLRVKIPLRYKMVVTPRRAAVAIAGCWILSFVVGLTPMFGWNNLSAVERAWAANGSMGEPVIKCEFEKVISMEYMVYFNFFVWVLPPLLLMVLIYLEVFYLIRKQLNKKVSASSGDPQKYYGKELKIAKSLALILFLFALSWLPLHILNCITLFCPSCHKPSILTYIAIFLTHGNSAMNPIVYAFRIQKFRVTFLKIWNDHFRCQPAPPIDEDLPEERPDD
Procedure, shortened: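 Competition binding on membranes of CHO cells stably expressing human A1 receptor, resuspended in 50 mM Tris HCl pH 7.4. Incubation 120 min at 25 °C with 1 nM [3H]DPCPX, 50 µg protein per assay and at least six to eight test concentrations. CHA defined nonspecific binding. Bound ligand separated on glass-fibre filters and counted; n = 3-6.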

Adenosine receptor A2b [2] = target: T2, Adenosine receptor A2b (Homo sapiens, UniProt P29275); experiment: Displacement of [3H]DPCPX from human Adenosine A2B receptor expressed in HEK293 cells; range 105-170; format: cell-based
T2 sequence (P29275 whole entry): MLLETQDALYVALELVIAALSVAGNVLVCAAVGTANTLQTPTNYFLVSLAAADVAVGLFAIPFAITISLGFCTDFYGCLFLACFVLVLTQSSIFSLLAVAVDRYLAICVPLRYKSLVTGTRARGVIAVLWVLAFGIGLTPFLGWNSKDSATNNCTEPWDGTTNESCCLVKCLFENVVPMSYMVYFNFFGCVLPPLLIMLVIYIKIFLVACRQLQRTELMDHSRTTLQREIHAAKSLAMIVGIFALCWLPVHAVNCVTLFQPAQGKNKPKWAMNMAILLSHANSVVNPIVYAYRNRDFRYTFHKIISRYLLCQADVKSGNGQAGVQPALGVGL
Procedure, shortened: (§1)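 Competition binding on membranes of HEK-293 cells carrying recombinant human A2B receptor. Incubation 60 min at 25 °C in 50 mM Tris HCl pH 7.4 with 10 mM MgCl2, 1 mM EDTA, 0.1 mM benzamidine and 2 IU/mL adenosine deaminase. Radioligand 40 nM [3H]DPCPX, at least six to eight test concentrations. NECA defined nonspecific binding. Bound ligand separated on glass-fibre filters and counted; n = 3-6.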

Adenosine receptor A2a [3] = target: T3, Adenosine receptor A2a (Homo sapiens, UniProt P29274); experiment: Displacement of [3H]SCH-58261 from human Adenosine A2A receptor expressed in HEK293 cells; range 25-40; format: cell-based
T3 sequence (P29274 whole entry): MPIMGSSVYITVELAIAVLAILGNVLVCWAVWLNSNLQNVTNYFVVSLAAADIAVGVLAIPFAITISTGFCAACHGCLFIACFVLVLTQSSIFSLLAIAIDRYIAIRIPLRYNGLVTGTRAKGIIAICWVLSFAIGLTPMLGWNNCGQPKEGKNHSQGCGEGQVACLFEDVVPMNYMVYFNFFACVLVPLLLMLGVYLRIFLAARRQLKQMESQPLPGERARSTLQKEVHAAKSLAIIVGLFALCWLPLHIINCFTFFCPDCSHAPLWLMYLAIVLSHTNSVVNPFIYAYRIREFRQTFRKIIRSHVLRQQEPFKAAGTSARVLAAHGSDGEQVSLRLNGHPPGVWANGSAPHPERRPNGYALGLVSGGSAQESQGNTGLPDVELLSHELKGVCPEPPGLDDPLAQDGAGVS

Adenosine receptor A3 [4] = target: T4, Adenosine receptor A3 (Homo sapiens, UniProt P0DMS8); experiment: Displacement of [3H]MRE3008-F20 from human Adenosine A3 receptor expressed in HEK cells; range 0.61-0.84; format: cell-based, HEK293
T4 sequence (P0DMS8 whole entry): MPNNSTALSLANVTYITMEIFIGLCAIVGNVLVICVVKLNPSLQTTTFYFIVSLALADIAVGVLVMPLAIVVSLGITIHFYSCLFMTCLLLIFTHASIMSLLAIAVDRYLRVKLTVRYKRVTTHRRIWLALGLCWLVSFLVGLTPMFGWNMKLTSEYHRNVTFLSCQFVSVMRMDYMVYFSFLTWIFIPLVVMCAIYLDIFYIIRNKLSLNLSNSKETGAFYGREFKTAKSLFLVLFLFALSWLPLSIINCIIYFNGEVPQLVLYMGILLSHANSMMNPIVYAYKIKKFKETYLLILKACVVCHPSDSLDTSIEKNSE

[5] = target: Adenosine receptors; A2b & A3 (Homo sapiens) (UniProt P29275+P0DMS8); experiment: Selectivity ratio (h2B/hA3); format: protein assay
[6] = target: Adenosine receptors; A1 & A3 (Homo sapiens) (UniProt P30542+P0DMS8); experiment: Selectivity ratio (hA1/hA3); format: protein assay
Adenosine receptor A1 [7] = target: T1, Adenosine receptor A1; experiment: Displacement of [3H]DPCPX from human Adenosine A1 receptor expressed in CHO cells; range 598-838; format: cell-based
Adenosine receptor A2a [8] = target: T3, Adenosine receptor A2a; experiment: Displacement of [3H]SCH-58261 from human Adenosine A2A receptor expressed in HEK293 cells; range 402-608; format: cell-based
Adenosine receptor A2b [9] = target: T2, Adenosine receptor A2b; experiment: Displacement of [3H]DPCPX from human Adenosine A2B receptor expressed in HEK293 cells; range 26-45; format: cell-based
Procedure, shortened: (§2)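 Membranes from HEK-293 cells with human recombinant A2B receptor. Incubation 60 min at 25 °C in 50 mM Tris HCl, 10 mM MgCl2, 1 mM EDTA, 0.1 mM benzamidine, pH 7.4, with 2 IU/mL adenosine deaminase and 40 nM [3H]DPCPX. At least six to eight test concentrations. Nonspecific binding defined with NECA. n = 3-6.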

Adenosine receptor A3 [10] = target: T4, Adenosine receptor A3; experiment: biochemical
Adenosine receptor A1 [11] = target: T1, Adenosine receptor A1; experiment: Displacement of [3H]DPCPX from human Adenosine A1 receptor expressed in CHO cells; range 330-486; format: cell-based
Adenosine receptor A2b [12] = target: T2, Adenosine receptor A2b; experiment: Displacement of [3H]DPCPX from human Adenosine A2B receptor expressed in HEK293 cells; range 68-105; format: cell-based; procedure, shortened: as §2
Adenosine receptor A2a [13] = target: T3, Adenosine receptor A2a; experiment: Displacement of [3H]SCH-58261 from human Adenosine A2A receptor expressed in HEK293 cells; range 134-190; format: cell-based
Adenosine receptor A3 [14] = target: T4, Adenosine receptor A3; experiment: biochemical; remark: listed apart in the source
Adenosine receptor A1 [15] = target: T1, Adenosine receptor A1; experiment: Displacement of [3H]DPCPX from human Adenosine A1 receptor expressed in CHO cells; range 379-535; format: cell-based
Procedure, shortened: (§3)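 Human recombinant A1 receptor in CHO cell membranes, resuspended in 50 mM Tris HCl pH 7.4. Displacement run 120 min at 25 °C with 1 nM [3H]DPCPX, 50 µg protein per assay, and at least six to eight test concentrations. Nonspecific binding defined with CHA. Bound and free separated on glass-fiber filters; filter radioactivity counted. n = 3-6.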

Adenosine receptor A3 [16] = target: T4, Adenosine receptor A3; experiment: Inhibition of IB-MECA agonist-mediated cAMP production in CHO cell membranes expressing human Adenosine A3 receptor; range 3.0-10.8; format: functional, cell-based
Adenosine receptor A3 [17] = target: T4, Adenosine receptor A3; experiment: Displacement of [3H]MRE3008-F20 from human Adenosine A3 receptor expressed in HEK cells; range 0.59-0.83; format: cell-based, HEK293
Adenosine receptor A2a [18] = target: T3, Adenosine receptor A2a; experiment: Displacement of [3H]SCH-58261 from human Adenosine A2A receptor expressed in HEK293 cells; range 146-220; format: cell-based
Adenosine receptor A2b [19] = target: T2, Adenosine receptor A2b; experiment: Displacement of [3H]DPCPX from human Adenosine A2B receptor expressed in HEK293 cells; range 187-265; format: cell-based; procedure, shortened: as §2
Adenosine receptor A1 [20] = target: T1, Adenosine receptor A1; experiment: Displacement of [3H]DPCPX from human Adenosine A1 receptor expressed in CHO cells; range 654-856; format: cell-based
Adenosine receptor A3 [21] = target: T4, Adenosine receptor A3; experiment: Inhibition of IB-MECA agonist-mediated cAMP production in CHO cell membranes expressing human Adenosine A3 receptor; range […]; format: functional, cell-based
Procedure, shortened: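 Human A3-CHO membranes (in 50 mM Tris HCl, 10 mM MgCl2, 1 mM EDTA, pH 7.4) were preincubated for 10 min at 37 °C with 5 µM GTP, 0.5 mM Ro 20-1724 and 2.0 IU/mL adenosine deaminase. IB-MECA (100 nM) or antagonist was then added with 1 mM ATP and forskolin for 10 min. The reaction was stopped by 2 min boiling. cAMP was measured by [3H]cAMP competitive protein binding using beef adrenal binding protein, 150 min at 4 °C.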

Adenosine receptor A2a [22] = target: T3, Adenosine receptor A2a; experiment: Displacement of [3H]SCH-58261 from human Adenosine A2A receptor expressed in HEK293 cells; range 112-177; format: cell-based
Adenosine receptor A3 [23] = target: T4, Adenosine receptor A3; experiment: Displacement of [3H]MRE3008-F20 from human Adenosine A3 receptor expressed in HEK cells; range 0.64-0.86; format: cell-based, HEK293
Adenosine receptor A2b [24] = target: T2, Adenosine receptor A2b; experiment: Displacement of [3H]DPCPX from human Adenosine A2B receptor expressed in HEK293 cells; range 235-347; format: cell-based; procedure, shortened: as §1
Adenosine receptor A1 [25] = target: T1, Adenosine receptor A1; experiment: Displacement of [3H]DPCPX from human Adenosine A1 receptor expressed in CHO cells; range 601-888; format: cell-based; procedure, shortened: as §3
Adenosine receptor A2a [26] = target: T3, Adenosine receptor A2a; experiment: Displacement of [3H]SCH-58261 from human Adenosine A2A receptor expressed in HEK293 cells; range 93-130; format: cell-based
Adenosine receptor A3 [27] = target: T4, Adenosine receptor A3; experiment: Inhibition of IB-MECA agonist-mediated cAMP production in CHO cell membranes expressing human Adenosine A3 receptor; range 2.7-7.8; format: functional, cell-based
Adenosine receptor A2b [28] = target: T2, Adenosine receptor A2b; experiment: Displacement of [3H]DPCPX from human Adenosine A2B receptor expressed in HEK293 cells; range 244-373; format: cell-based
Procedure, shortened: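 HEK-293 membranes expressing the human receptor were incubated 60 min at 25 °C. Six to eight test concentrations were used. Nonspecific binding was set with NECA. n = 3-6.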

Adenosine receptor A3 [29] = target: T4, Adenosine receptor A3; experiment: biochemical; remark: listed apart in the source

Structure (SMILES): CCCCn1cc2c(nc(NC(=O)Nc3ccc(C(F)(F)F)cc3)n3nc(-c4ccco4)nc23)n1
Ki (Adenosine receptor A1 [1]): 350 nM
Ki (Adenosine receptor A2b [2]): 130 nM
Ki (Adenosine receptor A2a [3]): 31 nM
Ki (Adenosine receptor A3 [4]): 0.72 nM
Ratio [5]: 181
Ratio [6]: 486

Structure (SMILES): CCCCn1cc2c(nc(NC(=O)Nc3ccc(Cl)c(Cl)c3)n3nc(-c4ccco4)nc23)n1
Ki (Adenosine receptor A1 [7]): 708 nM
Ki (Adenosine receptor A2a [8]): 495 nM
Ki (Adenosine receptor A2b [9]): 34 nM
Ratio [5]: 9.19
Ratio [6]: 191
Ki (Adenosine receptor A3 [10]): 3.7 nM

Next, values leading:

Ki (Adenosine receptor A1 [11]): 400 nM
Ki (Adenosine receptor A2b [12]): 85 nM
Ki (Adenosine receptor A2a [13]): 160 nM
Ratio [5]: 425
Ratio [6]: 2000
Ki (Adenosine receptor A3 [14]): 0.2 nM
Structure (SMILES): CCn1cc2c(nc(NC(=O)Nc3ccc(Cl)cc3)n3nc(-c4ccco4)nc23)n1

Ki (Adenosine receptor A1 [15]): 450 nM
IC50 (Adenosine receptor A3 [16]): 5.6 nM
Ki (Adenosine receptor A3 [17]): 0.7 nM
Ki (Adenosine receptor A2a [18]): 180 nM
Ki (Adenosine receptor A2b [19]): 223 nM
Ratio [5]: 319
Ratio [6]: 643
Structure (SMILES): COc1ccccc1NC(=O)Nc1nc2nn(C)cc2c2nc(-c3ccco3)nn12

Ki (Adenosine receptor A1 [20]): 750 nM
IC50 (Adenosine receptor A3 [21]): 6.6 nM
Ki (Adenosine receptor A2a [22]): 140 nM
Ki (Adenosine receptor A3 [23]): 0.74 nM
Ki (Adenosine receptor A2b [24]): 286 nM
Ratio [5]: 386
Ratio [6]: 1010
Structure (SMILES): Cn1cc2c(nc(NC(=O)Nc3ccc(C(F)(F)F)cc3)n3nc(-c4ccco4)nc23)n1

Ki (Adenosine receptor A1 [25]): 731 nM
Ki (Adenosine receptor A2a [26]): 110 nM
IC50 (Adenosine receptor A3 [27]): 4.6 nM
Ratio [5]: 974
Ratio [6]: 2360
Ki (Adenosine receptor A2b [28]): 302 nM
Ki (Adenosine receptor A3 [29]): 0.31 nM
Structure (SMILES): Cc1ccc(NC(=O)Nc2nc3nn(C)cc3c3nc(-c4ccco4)nn23)cc1
